From ChEMBL document CHEMBL1157082, “Sesquiterpenes from Oplopanax horridus” (J Nat Prod, 2010)
Values after ≈ are worked out from the molar mass of the structure shown.

Experiments:
[1] = tested on: Mycobacterium tuberculosis; test: Antituberculosis activity against Mycobacterium tuberculosis Erdman by microplate alamar blue assay; type: functional
Outline: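 MIC read by microplate Alamar Blue assay against virulent M. tuberculosis Erdman (ATCC 35801). Rifampin served as positive control. Crude fractions were scored as percent inhibition at several concentrations, and pure isolates as MICs.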

[2] = tested on: Vero; test: Cytotoxicity against african green monkey Vero cells; type: cell-based; conditions: chlorocebus sabaeus
Outline: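 IC50 in Vero cells, run alongside the MIC assay. Test concentrations were at or below 1% of the maximum achievable stock concentration in DMSO.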

[3] = Selectivity index, ratio of IC50 for african green monkey Vero cells to MIC for Mycobacterium tuberculosis Erdman; type: functional
[4] = tested on: Mycobacterium tuberculosis; test: Antituberculosis activity against Mycobacterium tuberculosis H37Ra by microplate alamar blue assay; type: functional

SMILES | MIC [1] [µg/mL] | Activity [2] | Selectivity Index [3] | MIC [4] [µg/mL]
C=C[C@@](C)(O)CC[C@@H](O)[C@]1(C)CC[C@H](C(C)(C)O)O1 (relative stereo) [NEROPLOFUROL] | > 128 | Non-toxic |  | 
C=C[C@@H](O)C#CC#C[C@@H](O)/C=C\CCCCCCC [FALCARINDIOL] | 6.2 (≈ 23.8 µM) | Non-toxic |  | 
C=CC1(C)CC/C=C(/C)CCC(C(C)(C)O)O1 (stereo not given) [NEROPLOMACROL] | > 128 | Non-toxic |  | 
CCCCCCC/C=C\[C@H](O)C#CC#C[C@@H](O)CC [OPLOPANDIOL] | 61.5 (≈ 234 µM) | Non-toxic | 6.2 | 
c1cc2c(cc1[C@H]1OC[C@H]3[C@@H]1CO[C@@H]3c1ccc3c(c1)OCO3)OCO2 [SESAMIN] |  |  |  | > 200
